Data reported in article PMC7617399 (Nature microbiology, 2016).
Where two headings read alike, the source gives them in different places.

What was measured:
[1] = target: purified recombinant UAP56 (GST-UAP56) (Homo sapiens, UniProt Q13838); test: UAP56 ATPase assay; assay type: biochemical
How it was run: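 2.5 μM GST-UAP56 (E. coli BL-21, glutathione-eluted, buffer-exchanged) with 50 μM yeast tRNA, 35 μM ATP, 2 mM MgCl2, 50 mM KCl, 50 mM Tris/HCl pH 7.6. Screening at 100 μM final compound. IC50 series delivered in DMSO (1% of reaction). 37°C, 30 min, remaining ATP read by Kinase-Glo luminescence. Biological replicates.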

[2] = MTS cell viability assay, TREx BCBL1-Rta; assay type: cell-based, human; conditions: human, TREx BCBL1-Rta cells
How it was run: (§1)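 MTS assay: TREx BCBL1-Rta plated at 1×10^6 cells/ml and treated at once with test compound in DMSO (0.1% of volume, also added to controls). Viability read at 24 and 72 h. Biological replicates.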

[3] = test system: KSHV minor capsid protein (mCP) expression in TREx BCBL1-Rta cells; test: Viral late protein mCP expression; assay type: cell-based; conditions: for EC50: read-out: EC50 24 h (μM) (mCP expression)
[4] = test system: KSHV viral load in TREx BCBL1-Rta cells; test: KSHV replication assay; assay type: cell-based; conditions: for EC50: read-out: EC50 72 h (μM) (Viral load)
ORF57-UAP56 interaction = ORF57-UAP56 interaction (Homo sapiens, UniProt Q13838); test: Co-immunoprecipitation of ORF57 with UAP56; assay type: cell-based, KSHV / human; conditions: nucleotide added to HEK-293T lysates (1.25 mM or concentration series)
How it was run: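 1×10^6 HEK-293T transfected with 1 μg ORF57-GFP or GFP plasmid (Lipofectamine), lysed after 24 h on ice for 20 min in modified RIPA (50 mM Tris/HCl, 150 mM NaCl, 1% NP40-alternative, pH 7.6) plus RNase A. Lysate clarified, pre-cleared on protein A for 2 h at 4°C, pulled down on GFP-trap beads with ATP, ADP or ATPγS for 2.5 h at 4°C. Western blot.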

recombinant GST-UAP56 = recombinant GST-UAP56 (Homo sapiens, UniProt Q13838); test: Microscale thermophoresis binding to UAP56; conditions: read-out: KD (microscale thermophoresis); FITC-labelled GST-UAP56, 37°C
How it was run: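 GST-UAP56 FITC-labelled, desalted into 20 mM HEPES pH 7.4 with 2 mM MgCl2, used at 100–500 nM. Titrated with test compound in a 1:1 serial dilution from 4.5 mM, final DMSO 20% (v/v). LED power 10–60%, 37°C. KD fitted in thermophoresis mode. Biological replicates.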

[5] = target: ADP-bound purified recombinant UAP56 (Homo sapiens, UniProt Q13838); test: ADP displacement assay; assay type: binding
How it was run: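 Pre-formed ADP-bound enzyme: 5 μM GST-UAP56 (E. coli BL-21) run with 5 μM ATP for 30 min under ATPase-assay buffer conditions. Leftover ATP depleted with ADP-Glo reagent, then test compound added at rising concentrations and incubated 37°C for 30 min. Freed ADP converted to ATP and read by luminescence. n = 3 biological replicates.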

HEK-293T cells = test: MTS cell viability assay, HEK-293T; assay type: cell-based, human
How it was run: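 MTS assay: HEK-293T plated at 0.5×10^6 cells/ml 24 h ahead, then given test compound in DMSO (0.1% of volume, also added to controls). Readings normalised to DMSO wells, n = 5. CC50 from four-parameter variable-slope non-linear regression.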

TREx BCBL1-Rta cells [6] = test: MTS cell viability assay, TREx BCBL1-Rta; assay type: cell-based, human; conditions: TREx BCBL1-Rta, MTS, mean ± s.e.m.
How it was run: as §1

KSHV = test: Infectious KSHV virion production; assay type: cell-based; conditions: 2.5 μM, supernatant 72 h after induction
How it was run: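 0.8×10^6 TREx BCBL1-Rta cells reactivated with 2 μg/ml doxycycline and treated with test compound or DMSO. Supernatants filtered at 72 h and used 1:1 on 1×10^6 HEK-293T. At 24 h post-infection, TRIzol RNA assayed by qRT-PCR for viral mRNA, normalised to GAPDH, shown as fold change against DMSO.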

hTREX-UAP56 interaction = hTREX-UAP56 interaction (Homo sapiens, UniProt Q13838); test: Co-immunoprecipitation of endogenous hTREX with UAP56; assay type: cell-based; conditions: up to 0.5 mM added to the lysate
[7] = test system: ORF57-mediated ORF47 mRNA stabilization and export in HEK-293T cells; test: Viral mRNA export assay; assay type: cell-based, KSHV; conditions: 2.5 μM, 18 h
How it was run: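 HEK-293T co-transfected with GFP or ORF57-GFP plus an intronless ORF47 reporter, then exposed to DMSO or test compound for 18 h. RNA taken from whole-cell and cytoplasmic fractions. ORF47 measured by qRT-PCR, normalised to GAPDH, ΔΔCT. n = 3, unpaired t test.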

[8] = test system: ORF57-mediated nuclear retention of cellular bulk mRNA in HEK-293T cells; test: Fluorescence in situ hybridization of poly; assay type: cell-based, human; conditions: ORF57-GFP expressing HEK-293T, 24 h treatment
How it was run: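 HEK-293T transfected with GFP or ORF57-GFP for 6 h, then DMSO or test compound for 24 h. Poly(A) RNA detected with 5′ Alexa Fluor 546-labelled oligo dT(70) probe, nuclei stained with DAPI, confocal imaging. Cells showing nuclear mRNA retention counted. 4 independent experiments.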

TREx BCBL1-Rta cells [9] = test: Apoptosis assay; assay type: cell-based, human; conditions: 72 h, CCT018159 at 2.5 μM
How it was run: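 TREx BCBL1-Rta cells exposed to DMSO or test compound for 72 h, washed, then incubated in HEPES buffer with Annexin-V-fluorescein plus propidium iodide to mark apoptotic and necrotic cells. Analysis by flow cytometry. Biological replicates.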

[10] = test system: KSHV latent nuclear antigen (LANA); test: LANA immunoblotting; assay type: cell-based; conditions: immunoblot, range of concentrations
HSV-1 [11] = test: Infectious HSV-1 virion production; assay type: cell-based
HSV-1 [12] = test: HSV-1 plaque assay after primary infection; assay type: cell-based; conditions: increasing concentrations, HFF cells
How it was run: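 HFF (2×10^5) infected with HSV-1 at MOI 0.001 for 1 h and washed twice in PBS. Cells then overlaid with plaque agar (growth medium 1:1 with 2% agarose, 37°C) holding test compound or DMSO (0.1% final). Agarose lifted at 96 h, cells fixed 10 min in 4% paraformaldehyde, stained with 0.5% crystal violet, plaques counted by eye. Lysis also imaged directly.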

HCMV = test: Infectious HCMV virion production; assay type: cell-based
HSP90 = conditions: read-out: Ki (HSP90); reported value; cited from earlier work
[13] = reactivated TREx BCBL1-Rta, 72 h, qPCR, mean ± s.e.m.

Chain of ORF57-UAP56 interaction (P82979 2-210): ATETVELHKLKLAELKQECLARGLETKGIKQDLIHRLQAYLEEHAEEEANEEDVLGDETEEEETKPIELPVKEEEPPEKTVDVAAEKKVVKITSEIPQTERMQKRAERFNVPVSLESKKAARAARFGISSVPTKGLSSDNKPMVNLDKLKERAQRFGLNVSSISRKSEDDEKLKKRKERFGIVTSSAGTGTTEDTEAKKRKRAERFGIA
Chain of ORF57-UAP56 interaction (Q13838 2-428): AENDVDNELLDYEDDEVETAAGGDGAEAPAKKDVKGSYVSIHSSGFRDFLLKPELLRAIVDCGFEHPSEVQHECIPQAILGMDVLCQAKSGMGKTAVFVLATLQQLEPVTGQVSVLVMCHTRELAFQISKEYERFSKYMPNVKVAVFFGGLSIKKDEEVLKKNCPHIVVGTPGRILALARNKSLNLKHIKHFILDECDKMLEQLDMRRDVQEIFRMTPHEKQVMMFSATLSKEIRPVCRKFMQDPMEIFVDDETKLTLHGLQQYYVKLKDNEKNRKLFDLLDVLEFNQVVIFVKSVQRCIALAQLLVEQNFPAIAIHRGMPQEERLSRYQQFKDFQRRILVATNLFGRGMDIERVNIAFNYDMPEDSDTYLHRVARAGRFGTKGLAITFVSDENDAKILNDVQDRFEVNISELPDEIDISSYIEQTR
Chain of purified recombinant UAP56 (GST-UAP56) (Q13838 whole entry): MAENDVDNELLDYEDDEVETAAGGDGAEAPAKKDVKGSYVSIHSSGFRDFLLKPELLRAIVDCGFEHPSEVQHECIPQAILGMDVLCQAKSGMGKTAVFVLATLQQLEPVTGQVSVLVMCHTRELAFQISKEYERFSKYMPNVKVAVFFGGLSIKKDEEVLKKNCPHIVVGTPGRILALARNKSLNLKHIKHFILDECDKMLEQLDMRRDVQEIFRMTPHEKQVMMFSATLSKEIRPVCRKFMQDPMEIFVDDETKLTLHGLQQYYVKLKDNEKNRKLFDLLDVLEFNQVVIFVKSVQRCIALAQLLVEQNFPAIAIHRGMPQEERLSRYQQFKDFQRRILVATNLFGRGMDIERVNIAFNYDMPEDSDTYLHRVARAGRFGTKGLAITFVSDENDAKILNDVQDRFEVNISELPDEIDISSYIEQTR
Chain of ADP-bound purified recombinant UAP56 (Q13838 whole entry): as above
Chain of recombinant GST-UAP56 (Q13838 whole entry): as above
Chain of hTREX-UAP56 interaction (Q13838 2-428): as the sequence (Q13838 2-428) above
Chain of hTREX-UAP56 interaction (P82979 2-210, further chain): as the sequence (P82979 2-210) above

Structure (SMILES): CCc1cc(-c2n[nH]c(C(=O)O)c2-c2ccc(OC)cc2)c(O)cc1O [Cmpd. 4, 3-(5-Ethyl-2,4-dihydroxyphenyl)-4-(4-methoxyphenyl)-1H-pyrazole-5-carboxylic acid]
- IC50 [1]: > 1000 µM
- CC50 at 24 h [2]: ~820 µM
- CC50 at 72 h [2]: > 1000 µM
- EC50 ([3]; Human gammaherpesvirus 8, 24 h): > 1000 µM
- EC50 ([4]; Human gammaherpesvirus 8, 72 h): 138 ± 45.2 µM

Structure (SMILES): Nc1ncnc2c1ncn2[C@@H]1O[C@H](COP(=O)(O)OP(=O)(O)O)[C@@H](O)[C@H]1O [ADP]
- effect of nucleotide on ORF57-UAP56/hTREX interaction (ORF57-UAP56 interaction): disrupted

Structure (SMILES): Nc1ncnc2c1ncn2[C@@H]1O[C@H](COP(=O)(O)OP(=O)(O)OP(=O)(O)O)[C@@H](O)[C@H]1O [ATP]
- Kd (recombinant GST-UAP56): 30.1 ± 4.5 µM
- effect of nucleotide on ORF57-UAP56/hTREX interaction (ORF57-UAP56 interaction): enhanced

Structure (SMILES): CCc1cc(-c2n[nH]c(C)c2-c2ccc(OC)cc2)c(O)cc1O [Cmpd. 3, 4-Ethyl-6-(4-(4-methoxyphenyl)-3-methyl-1H-pyrazol-5-yl)benzene-1,3-diol]
- IC50 [1]: 88.7 ± 7.9 µM
- CC50 at 24 h [2]: 27.9 ± 2.7 µM
- CC50 at 72 h [2]: 14.7 ± 0.5 µM
- EC50 ([3]; Human gammaherpesvirus 8, 24 h): 2.4 ± 0.4 µM
- EC50 ([4]; Human gammaherpesvirus 8, 72 h): 2.7 ± 0.2 µM

Structure (SMILES): Nc1ncnc2c1ncn2[C@@H]1O[C@H](CO[P@](=O)(O)O[P@](=O)(O)O[P@@](=O)(O)S)[C@@H](O)[C@H]1O [ATPγS, Adenosine 5′-O-(3-thio)triphosphate]
- effect of nucleotide on ORF57-UAP56/hTREX interaction (ORF57-UAP56 interaction): significantly inhibited

Structure (SMILES): CCc1cc(-c2n[nH]c(C)c2-c2ccc3c(c2)OCCO3)c(O)cc1O [CCT018159]
- reduction of UAP56 activity ([1]; at 100 μM (compound screening)): > 70%
- Kd (recombinant GST-UAP56): 76 ± 3.8 µM
- mode of inhibition (ADP displacement) ([5]; ADP-bound UAP56, increasing concentrations): ATP/ADP-competitive inhibitor
- IC50 ([5]; read-out: IC50 (ADP displacement)): ~60 µM
- non-cytotoxic concentrations (HEK-293T cells): < 15 µM
- CC50 (TREx BCBL1-Rta cells [6]; read-out: CC50 24 h (μM) (Cell viability), 24 h): 21.1 ± 1.6 µM
- CC50 (TREx BCBL1-Rta cells [6]; read-out: CC50 72 h (μM) (Cell viability), 72 h): 16.6 ± 1.1 µM
- mCP expression ([3]; at 2.5 μM): marked reduction
- concentrations at which mCP inhibition occurred ([3]; immunoblot): 1 to 2.5 µM
- EC50 ([3]; reactivated TREx BCBL1-Rta, 24 h, mean ± s.e.m.): 0.6 ± 0.1 µM
- potency of antiviral effect relative to IC50 on purified UAP56 ([4]; discussion): 30 fold
- concentration of antiviral effect ([4]; discussion, assay not specified): around 2 μM
- EC50 [4, 13]: 1.1 ± 0.1 µM
- reduction of viral mRNA in re-infected cells versus controls (KSHV): 80%
- effect on hTREX-UAP56 interaction (hTREX-UAP56 interaction): did not inhibit
- effect on ORF57-mediated ORF47 mRNA stabilization and export [7]: abolished
- effect on ORF57-mediated nuclear retention of poly(A) RNA [8]: nuclear retention was lost
- apoptosis (TREx BCBL1-Rta cells [9]): no increase in apoptosis
- LANA degradation [10]: no LANA degradation
- reduction in infected cells (HSV-1 re-infection) (HSV-1 [11]; 2.5 μM): 50%
- reduction in infected cells (HSV-1 re-infection) (HSV-1 [11]; 5 μM): 95%
- cell lysis, plaque size and plaque number (HSV-1 [12]): dramatically decreased
- reduction of HCMV virion production (HCMV; 1 μM): 50%
- reduction of HCMV virion production (HCMV; 2.5 μM): over 99%
- Ki (HSP90): 1.8 ± 0.3 µM

Structure (SMILES): CO[C@H]1/C=C\C=C(/C)C(=O)NC2=CC(=O)C(NCCN(C)C)=C(C[C@@H](C)C[C@H](OC)[C@H](O)[C@@H](C)/C=C(\C)[C@@H]1OC(N)=O)C2=O [Compound 17-DMAG]
- UAP56 ATPase inhibition ([1]; Supplementary Fig. 2a): no UAP56 ATPase inhibition
- EC50 [4, 13]: 0.04 ± 0.01 µM
- effect on ORF57-mediated nuclear retention of poly(A) RNA [8]: failed to relieve
- apoptosis (TREx BCBL1-Rta cells [9]): increased levels of apoptosis and necrosis
- LANA degradation [10]: enhanced
